Laboratory results as given in paper PMC3752283 (The Analyst, 2013).
Positions of bridges follow the written chain, without caps; N, C: chain ends. Non-standard residues stand in square brackets, D forms with d. Residues, ends and D or L forms follow the SMILES beside them. *: point of attachment. 6FAM = O=C1OC2(c3ccc(O)cc3Oc3cc(O)ccc32)c2cc(C(=O)*)ccc21; PEG3 = NCCOCCOCCOCCC(=O)O

Assay: Lysate degradation assay
Format: in vitro ADME, mouse
Settings: for time for 90% degradation of the peptide: Baf/BCR-ABL cell lysate, 3 mg mL^-1 protein, 2 μM peptide, 37 °C, CE-LIF; for half-life at 2 μM: mouse, Baf/BCR-ABL cell lysate (cytosolic), pH 7.4
How it was run: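 Mouse B-cell lymphoma Baf/BCR-ABL cells washed and resuspended in cold ECB (pH 7.4), then lysed by three cycles of liquid nitrogen (1 min) and 37 °C thaw; supernatant kept after 14,000 × g, 4 °C, 5 min. Peptide at 2 μM in lysate (3 mg mL−1 protein), 37 °C, triplicate. Timed aliquots quenched with HCl (100 mM final) and 95 °C for 4 min. Intact fraction = intact-peak area / total peak area.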

Row | time for 90% degradation of the peptide [min] | increase in half-life over the control peptide (Baf/BCR-ABL cytosolic lysate) [fold] | half-life at 2 μM [min] | SMILES
1 | ≤ 10 | ~10 | 4.8 ± 0.4 | CC[C@H](C)[C@H](NC(=O)[C@H](C)NC(=O)[C@H](CCC(=O)O)NC(=O)[C@H](CCCCNC(=O)c1ccc2c(c1)C1(OC2=O)c2ccc(O)cc2Oc2cc(O)ccc21)NC(=O)CCOCCOCCOCCNC(=O)CCOCCOCCOCCNC(=O)[C@H](CCCNC(=N)N)NC(=O)CNC(=O)[C@H]1CCCN1C(=O)[C@@H](N)Cc1c[nH]c2ccccc12)C(=O)N[C@@H](Cc1ccc(O)cc1)C(=O)N[C@@H](C)C(=O)N[C@@H](C)C(=O)N1CCC[C@H]1C(=O)N[C@@H](Cc1ccccc1)C(=O)N[C@@H](C)C(=O)N[C@@H](CCCCN)C(=O)N[C@@H](CCCCN)C(=O)N[C@@H](CCCCN)C(N)=O [Peptide 2] (H-W[dP]GR[PEG3][PEG3]K(6FAM)EAIYAAPFAKKK-NH2; N-terminus assumed)
2 | 25 |  | 9.2 ± 1.2 | CC[C@H](C)[C@H](NC(=O)[C@H](C)NC(=O)[C@H](CCC(=O)O)NC(=O)[C@H](CCCCNC(=O)c1ccc2c(c1)C1(OC2=O)c2ccc(O)cc2Oc2cc(O)ccc21)NC(=O)CCOCCOCCOCCNC(=O)CCOCCOCCOCCNC(=O)[C@@H]1CSCC(=O)N[C@@H](Cc2c[nH]c3ccccc23)C(=O)N2CCC[C@@H]2C(=O)NCC(=O)N[C@@H](CCCNC(=N)N)C(=O)N1)C(=O)N[C@@H](Cc1ccc(O)cc1)C(=O)N[C@@H](C)C(=O)N[C@@H](C)C(=O)N1CCC[C@H]1C(=O)N[C@@H](Cc1ccccc1)C(=O)N[C@@H](C)C(=O)N[C@@H](CCCCN)C(=O)N[C@@H](CCCCN)C(=O)N[C@@H](CCCCN)C(N)=O [Peptide 4] ({CH2CO}-W[dP]GRC[PEG3][PEG3]K(6FAM)EAIYAAPFAKKK-NH2; thioether N-5)
